Measurements as given in publication PMC9095748 (The Journal of Biological Chemistry, 2022).
In brackets after ≈: the same amount, converted by molar mass. Several values for one entry are separate records, joined by “and”; a condition that tells them apart may be missing. Equal values may be shown once.

Key:
[1] = biological target: T1, hGLP1R (Homo sapiens, UniProt P43220); test: GLP1R internalization in hGLP1R-GFP transfected HepG2 cells; type: cell-based; settings: for GLP1R internalization: 50 μM, 1 h, hGLP1R-GFP transfected HepG2 cells
T1 sequence (P43220 24-463): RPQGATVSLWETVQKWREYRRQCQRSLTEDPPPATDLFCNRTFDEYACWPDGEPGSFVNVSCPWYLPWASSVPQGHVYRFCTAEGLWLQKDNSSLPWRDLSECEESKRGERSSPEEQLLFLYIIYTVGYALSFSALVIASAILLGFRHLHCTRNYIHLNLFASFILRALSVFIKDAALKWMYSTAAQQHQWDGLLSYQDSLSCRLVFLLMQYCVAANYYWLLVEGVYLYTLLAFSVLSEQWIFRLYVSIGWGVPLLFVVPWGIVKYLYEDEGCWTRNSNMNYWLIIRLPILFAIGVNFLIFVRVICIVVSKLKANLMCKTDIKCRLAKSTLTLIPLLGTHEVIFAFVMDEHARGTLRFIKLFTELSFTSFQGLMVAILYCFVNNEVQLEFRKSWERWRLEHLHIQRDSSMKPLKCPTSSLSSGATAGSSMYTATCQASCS
How it was run: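 HepG2 cells lipofected with hGLP1R-spark-GFP, then treated 1 h with test compound (50 µM), Ex-4 (20 nM, positive control) or DMSO. For antagonism, Ex-9 (300 nM) added 15 min before. Washed in PBS and formalin-fixed. Surface labelled with sulfo-NHS-biotin (1 mg/ml, 30 min, 4 °C), washed in 100 mM glycine, PFA-fixed, blocked in 1% BSA and stained with Texas-Red-avidin (5 µg/ml, 30 min). Internalization read by confocal microscopy.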

[2] = system: CREB phosphorylation at Ser133; test: CREB phosphorylation, Western blot in HepG2 cells; type: cell-based, human; settings: PK2 50 μM, 1 hr, serum-starved HepG2 cells, vs DMSO
[3] = Tissue distribution after oral administration in mice; type: in vivo, BALB/c mice; settings: 2 h after oral administration
How it was run: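 Male BALB/c mice dosed orally at 25 mg/kg. Organs (pancreas, heart, brain, lung, spleen, kidney, liver) collected 2 h after dosing and homogenized. Extracted with acetonitrile:methanol (1:1) and run on reverse-phase C18 HPLC with 0.1% TFA water/acetonitrile (40:60) and fluorescence detection (ex 350 nm, em 497 nm). Quantified against a standard curve.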

[4] = system: TXNIP promoter; test: TXNIP promoter-luciferase activity assay in INS-1 cells; type: cell-based, rat; settings: PK2 50 μM, 45 min, INS-1 cells transfected with TXNIP promoter-luciferase construct
[5] = system: PKA; test: PKA activity ELISA in hGLP1R transfected 293A cells; type: cell-based, human; settings: PK2 50 μM, 45 min, vs DMSO
How it was run: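 293A cells lipofected with hGLP1R-spark-GFP. After 48 h, seeded at 1.0×10^4 cells/well. Next day treated with test compound (50 μM) or DMSO for 45 min in serum-free medium. PKA activity read by an ELISA on immobilized PKA substrate, per the kit protocol.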

[6] = system: STZ-induced diabetic mouse model; test: STZ-induced diabetic mouse model; type: in vivo, BALB/c mice
How it was run: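 Male BALB/c mice, 6-7 weeks old, acclimated 1 week, on chow. STZ 65 mg/kg in citrate buffer pH 4.0 given IP for 5 days after overnight fast. Test compound 25 mg/kg oral in CMC for 18 days, starting 3 days before or 1 day after STZ. Controls received 0.25% CMC with or without STZ. Tail-vein glucose taken on alternate days, body weight on random days. Pancreas sections stained for insulin/Ki67 and insulin/TUNEL; n ≥ 5/group.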

[7] = Pharmacokinetics after single oral dose in BALB/c mice; type: in vivo
How it was run: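 Male BALB/c mice (5-6 weeks, 25 ± 2 g) given a single oral dose of 25 mg/kg and killed at 5 min to 24 h. Plasma extracted with acetonitrile:methanol (1:1) and run on reverse-phase C18 HPLC at 28 °C. Mobile phase 0.1% TFA water/acetonitrile (40:60) at 1 ml/min, fluorescence detection (ex 350 nm, em 497 nm). Quantified from peak-area standard curve; PK parameters by standard methods.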

[8] = Solubility in DMSO; type: physicochemical
[9] = biological target: T1, hGLP1R; test: cAMP Glo assay in hGLP1R-transfected 293A cells; type: cell-based
How it was run: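 293A cells transiently lipofected with hGLP1R at 70% confluency. Seeded 4 h later at 5×10^4 cells/well and left overnight. Treated 4 h with DMSO or test compound at 0.5, 10, 20, 100, 200, 300, 500, 1000 and 2000 nM. Cells lysed and cAMP read by cAMP-Glo luminescence. EC50 from curve fitting; n = 3/group.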

[10] = Safety observation in BALB/c mice over 30 days of treatment; type: in vivo; settings: 25 mg/kg
[11] = system: TXNIP; test: TXNIP protein expression, Western blot in INS-1 cells; type: cell-based, rat; settings: PK2 30 min
How it was run: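 INS-1 cells treated with test compound or DMSO vehicle for 30 min. Lysed in RIPA buffer with protease and phosphatase inhibitors, protein measured by BCA, and reduced at 95 °C for 5 min. Run on 4-10% SDS-PAGE and blotted to PVDF. Blocked in 5% BSA or milk, then probed with anti-TXNIP and HRP-conjugated secondary in TBST with 5% BSA.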

[12] = system: INS-1 cells; test: Insulin secretion assay in INS-1 cells; type: cell-based, rat; settings: high glucose 16.7 mM, 1.5 h
How it was run: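 INS-1 cells seeded, then held 16 h in 5 mM glucose medium and 1.5 h in 2.5 mM glucose. Treated 1.5 h with test compound or DMSO vehicle at 16.7 mM glucose. Supernatant insulin measured by rat insulin ELISA and normalized to total protein. n = 3/group.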

[13] = BALB/c mice, oral, single dose 25 mg/kg, plasma
[14] = male, BALB/c, mouse, plasma, po, 25 mg/kg

With “6-((1-(4-methoxybenzyl)-1H-1,2,3-triazol-4-yl)methyl)-6H-indolo[2,3-b]quinoxaline [PK4]” the GLP1R internalization [1] was “rapidly internalized GLP1R receptors”.

For `O=[N+]([O-])c1ccc(Cn2cc(Cn3c4ccccc4c4nc5ccccc5nc43)nn2)cc1` [PK2, 6-((1-(4-nitrobenzyl)-1H-1,2,3-triazol-4-yl)methyl)-6H-indolo[2,3-b]quinoxaline], the “Increase in CREB phosphorylation at Ser133” value [2] was 1.7 fold, the “Tissue distribution: brain” value [3] was “A small amount of PK2 was detectable” and the “Tissue distribution: heart, lungs, and spleen” value [3] was “no traces”. For the same molecule, the “Tissue distribution: liver, kidney, and pancreas” value [3] was “distributed highly”, the TXNIP promoter activity [4] was “attenuates TXNIP promoter activity” and the “Increment in PKA activity” value [5] was 1.6 fold. For the same molecule, the “Recovery of serum insulin levels” value ([6]; PK2-treated groups, 25 mg/kg oral, end of study, vs STZ group) was “up to 6 fold”, the “Enhancement of β-cell proliferation (Ki67)” value ([6]; PK2 groups, Ki67 in insulin-positive islet cells) was 1.7 fold and the Pancreas weight ([6]; PK2 groups, at termination of the study) was “protection in pancreas weight”. The Body weight ([6]; STZ mice, PK2 25 mg/kg oral, compared to STZ only) was “increased body weight”, the “Reduction of number of TUNEL-positive cells in pancreatic islets” value ([6]; both PK2 groups compared to STZ group) was 3 fold and the “Preservation of β-cell mass” value ([6]; pre-PK2 and post-PK2 groups compared to STZ, insulin immunohistochemistry) was 4 fold. For the same molecule, the “Islets area (H&E)” value ([6]; pre-PK2 and post-PK2 groups vs STZ group) was “significantly bigger islets area”, the “Reduction of plasma glucose levels” value ([6]; pre-PK2 and post-PK2 groups, 25 mg/kg oral, compared to STZ only) was 1.4 fold and the GLP1R internalization [1] was “rapidly internalized GLP1R receptors”. For the same molecule, the “Plasma clearance (CL)” value ([7]; BALB/c mice, oral, single dose 25 mg/kg) was 7.79 L/h, the “AUMC (0-t)” value [7, 13] was 13,601.58 ng h/ml and the Area of last [7, 13] was 0.3201451 µg·h/mL. The “Cl (Clearance)” value [7, 13] was 7.7875 L/h, the “K (Eliminatory rate constant)” value [7, 13] was 0.2003 h⁻¹ and the “VD (Apparent volume of distribution)” value ([7]; BALB/c mice, oral, single dose 25 mg/kg, plasma, 25 mg/kg) was 38.88 L and 38.882 L. For the same molecule, the AUC(0-t) [7, 14] was 3.21 µg·h/mL, the Cmax [7, 14] was 0.787 µg/mL and the Tmax [7, 14] was 1 h. For the same molecule, the half-life ([7]; male, BALB/c, mouse, plasma, po, 25 mg/kg, t1/2 (Elimination half life), BALB/c mice, single dose 25 mg/kg) was 4.8 h, the solubility [8] was 10 mg/mL (≈ 23 mM) and the EC50 [9] was 0.0437 µM. The “Abnormal behavior or acute toxicity” value [10] was “no abnormal behavior or acute toxicity was observed”, the TXNIP protein expression [11] was “downregulates TXNIP” and the “Increase in insulin secretion” value [12] was 1.45 fold.

In the case of `Cc1ccc(Cn2cc(Cn3c4ccccc4c4nc5ccccc5nc43)nn2)cc1` [PK3, 6-((1-(4-methylbenzyl)-1H-1,2,3-triazol-4-yl)methyl)-6H-indolo[2,3-b]quinoxaline], the GLP1R internalization [1] is reported as “rapidly internalized GLP1R receptors”.

In the case of “Exendin (9–39) [Ex-9, reference compound]”, the “Effect of antagonist on PK2-mediated GLP1R internalization” value ([1]; Ex-9 300 nM for 15 min, then PK2 50 μM for 1 h, HepG2 cells) is reported as “blocking PK2-mediated GLP1R internalization”.
